In ChEMBL document CHEMBL4368918, “Structure-Based Design of Inhibitors Selective for Human Proteasome β2c or β2i Subunits” (J Med Chem, 2019):

Columns and labels:
[1] = biological target: T1, Proteasome Macropain subunit MB1 (Homo sapiens, UniProt P28074); test: Inhibition of 20S constitutive proteasome beta 5 chymotrypsin-like activity in human Raji cell lysates after 1 hr by competitive ABPP assay; type: subcellular, Lysate
T1 sequence (P28074 whole entry): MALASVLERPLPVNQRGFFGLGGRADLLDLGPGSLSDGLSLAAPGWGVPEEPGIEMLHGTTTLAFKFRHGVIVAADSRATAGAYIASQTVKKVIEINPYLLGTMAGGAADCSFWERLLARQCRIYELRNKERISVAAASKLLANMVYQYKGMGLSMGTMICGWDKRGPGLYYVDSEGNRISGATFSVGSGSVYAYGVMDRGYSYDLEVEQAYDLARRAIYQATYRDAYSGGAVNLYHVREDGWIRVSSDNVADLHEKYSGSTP

[2] = biological target: T2, Proteasome subunit beta type-8 (Homo sapiens, UniProt P28062); test: Inhibition of 20S immunoproteasome beta 5 in human Raji cell lysates after 1 hr by competitive ABPP assay; type: subcellular, Lysate
T2 sequence (P28062 whole entry): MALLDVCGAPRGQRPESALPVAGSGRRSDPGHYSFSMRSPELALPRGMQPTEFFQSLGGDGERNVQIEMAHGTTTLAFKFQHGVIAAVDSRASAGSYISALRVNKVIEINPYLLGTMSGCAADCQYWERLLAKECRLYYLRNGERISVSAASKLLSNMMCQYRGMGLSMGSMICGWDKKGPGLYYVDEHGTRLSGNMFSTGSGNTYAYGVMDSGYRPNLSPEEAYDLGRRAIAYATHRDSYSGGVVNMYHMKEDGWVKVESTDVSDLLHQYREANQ

[3] = biological target: T3, Proteasome subunit beta type-6 (Homo sapiens, UniProt P28072); test: Inhibition of 20S constitutive proteasome beta 1 caspase-like activity in human Raji cell lysates after 1 hr by competitive ABPP assay; type: subcellular, Lysate
T3 sequence (P28072 whole entry): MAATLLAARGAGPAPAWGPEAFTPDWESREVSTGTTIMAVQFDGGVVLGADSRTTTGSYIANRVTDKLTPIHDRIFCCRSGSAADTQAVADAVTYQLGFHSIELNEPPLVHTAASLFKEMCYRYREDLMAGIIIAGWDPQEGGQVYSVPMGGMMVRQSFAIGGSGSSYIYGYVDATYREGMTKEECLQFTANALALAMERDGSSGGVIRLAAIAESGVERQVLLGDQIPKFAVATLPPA
Summary of the method: (§1)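 Raji cells were sonicated in 3 volumes of Tris pH 7.5 lysis buffer containing DTT, MgCl₂, sucrose, 2 mM ATP and 0.05% digitonin. Lysate (5 μg protein, in buffer with 2 mM ATP and glycerol) was preincubated with inhibitor for 1 h at 37 °C, then with a cocktail of three fluorescent ABPs for 1 h. In-gel fluorescence densitometry was normalized to mock. IC50 came from the mean of three experiments.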

[4] = biological target: T4, Proteasome subunit beta type-9 (Homo sapiens, UniProt P28065); test: Inhibition of 20S immunoproteasome beta 1 in human Raji cell lysates after 1 hr by competitive ABPP assay; type: subcellular, Lysate
T4 sequence (P28065 whole entry): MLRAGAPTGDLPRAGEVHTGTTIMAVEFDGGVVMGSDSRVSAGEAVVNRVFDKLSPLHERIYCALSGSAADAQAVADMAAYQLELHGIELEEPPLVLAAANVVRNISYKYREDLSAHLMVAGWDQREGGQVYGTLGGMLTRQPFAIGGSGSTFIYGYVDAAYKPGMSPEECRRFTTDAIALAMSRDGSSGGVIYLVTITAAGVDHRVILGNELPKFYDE
Summary of the method: as §1, with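 “h. […]” for “h.”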

[5] = biological target: T5, Proteasome subunit beta type-10 (Homo sapiens, UniProt P40306); test: Inhibition of 20S immunoproteasome beta 2 (unknown origin) by cell based ABPP assay
T5 sequence (P40306 whole entry): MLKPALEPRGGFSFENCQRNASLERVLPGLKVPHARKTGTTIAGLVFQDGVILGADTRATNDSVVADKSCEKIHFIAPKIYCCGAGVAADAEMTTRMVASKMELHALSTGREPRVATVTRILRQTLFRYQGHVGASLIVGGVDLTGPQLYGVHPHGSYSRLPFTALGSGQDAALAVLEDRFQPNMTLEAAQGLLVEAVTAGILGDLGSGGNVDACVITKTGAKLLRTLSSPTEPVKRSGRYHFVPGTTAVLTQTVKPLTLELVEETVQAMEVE
Summary of the method: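 Living RPMI-8226 cells, (5–8) ×10^5 cells/mL, exposed to inhibitor 1 h at 37 °C, washed, lysed in digitonin buffer 1 h on ice; residual activity labelled with cocktail ABPs, SDS-PAGE in-gel fluorescence, bands divided by mock, Coomassie staining to correct loading. IC50 from mean of three independent experiments.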

Homo sapiens [6] = species: Homo sapiens; test: Selectivity ratio of IC50 for 20S immunoproteasome beta 2 (unknown origin) to IC50 for 20S constitutive proteasome beta 2 trypsin-like activity (unknown origin)
[7] = biological target: T5, Proteasome subunit beta type-10; test: Inhibition of 20S immunoproteasome beta 2 in human Raji cell lysates after 1 hr by competitive ABPP assay; type: subcellular, Lysate
[8] = biological target: T1, Proteasome Macropain subunit MB1; test: Inhibition of 20S constitutive proteasome beta 5 chymotrypsin-like activity in human RPMI8226 cell lysates after 1 hr by coomassie brilliant blue staining-based fluorescence assay; type: subcellular, Lysate
Summary of the method: (§2)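 Cells at (5–8)×10⁵ cells/mL were exposed to inhibitor for 1 h at 37 °C, washed in PBS and lysed on ice for 1 h in digitonin/ATP buffer. Residual activity was read by cocktail-ABP labeling, SDS-PAGE and fluorescence densitometry relative to mock, with Coomassie staining correcting for loading. IC50 came from three independent experiments.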

Homo sapiens [9] = species: Homo sapiens; test: Selectivity ratio of IC50 for 20S immunoproteasome beta 2 in human Raji cell lysates to IC50 for 20S constitutive proteasome beta 2 trypsin-like activity in human Raji cells; type: cell-based
Homo sapiens [10] = species: Homo sapiens; test: Selectivity ratio of IC50 for 20S immunoproteasome beta 1 in human Raji cell lysates to IC50 for 20S constitutive proteasome beta 2 trypsin-like activity in human Raji cells; type: cell-based
Homo sapiens [11] = species: Homo sapiens; test: Selectivity ratio of IC50 for 20S constitutive proteasome beta 1 caspase-like activity in human Raji cell lysates to IC50 for 20S constitutive proteasome beta 2 trypsin-like activity in human Raji cells; type: cell-based
Homo sapiens [12] = species: Homo sapiens; test: Selectivity ratio of IC50 for 20S immunoproteasome beta 5 in human Raji cell lysates to IC50 for 20S constitutive proteasome beta 2 trypsin-like activity in human Raji cells; type: cell-based
Homo sapiens [13] = species: Homo sapiens; test: Selectivity ratio of IC50 for 20S constitutive proteasome beta 5 chymotrypsin-like activity in human Raji cell lysates to IC50 for 20S constitutive proteasome beta 2 trypsin-like activity in human Raji cells; type: cell-based
[14] = biological target: T6, Proteasome subunit beta type-7 (Homo sapiens, UniProt Q99436); test: Inhibition of 20S constitutive proteasome beta 2 trypsin-like activity in human RPMI8226 cell lysates after 1 hr by coomassie brilliant blue staining-based fluorescence assay; type: subcellular, Lysate
T6 sequence (Q99436 whole entry): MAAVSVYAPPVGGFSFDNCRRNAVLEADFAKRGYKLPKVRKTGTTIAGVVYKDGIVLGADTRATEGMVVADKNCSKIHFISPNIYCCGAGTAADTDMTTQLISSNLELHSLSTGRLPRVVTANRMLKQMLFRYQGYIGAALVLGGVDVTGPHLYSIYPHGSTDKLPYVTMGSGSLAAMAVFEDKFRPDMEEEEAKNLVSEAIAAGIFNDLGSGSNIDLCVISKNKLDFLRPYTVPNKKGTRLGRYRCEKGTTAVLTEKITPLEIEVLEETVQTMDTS

[15] = biological target: T5, Proteasome subunit beta type-10; test: Inhibition of 20S immunoproteasome beta 2 in human RPMI8226 cell lysates after 1 hr by coomassie brilliant blue staining-based fluorescence assay; type: subcellular, Lysate
[16] = biological target: T2, Proteasome subunit beta type-8; test: Inhibition of 20S immunoproteasome beta 5 in human RPMI8226 cell lysates after 1 hr by coomassie brilliant blue staining-based fluorescence assay; type: subcellular, Lysate
Summary of the method: as §2, with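 “Living RPMI-8226 cells were grown in RPMI-1640 with 10% FCS. Cells” for “Cells”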

[17] = biological target: T4, Proteasome subunit beta type-9; test: Inhibition of 20S immunoproteasome beta 1 in human RPMI8226 cell lysates after 1 hr by coomassie brilliant blue staining-based fluorescence assay; type: subcellular, Lysate
Summary of the method: as §2, with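 “Living RPMI-8226 cells were grown in RPMI-1640 with 10% FCS. Cells” for “Cells”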

Structure (SMILES) | IC50 [1] [µM] | IC50 [2] [µM] | IC50 [3] [µM] | IC50 [4] [µM] | IC50 [5] [µM] | Ratio IC50 (Homo sapiens [6]) | IC50 [7] [µM] | IC50 [8] [µM] | Ratio IC50 (Homo sapiens [9]) | Ratio IC50 (Homo sapiens [10]) | Ratio IC50 (Homo sapiens [11]) | Ratio IC50 (Homo sapiens [12]) | Ratio IC50 (Homo sapiens [13]) | IC50 [14] [µM] | IC50 [15] [µM] | IC50 [16] [µM] | IC50 [17] [µM]
COc1ccc(C[C@H](NC(=O)[C@H](C)NC(=O)CN2CCOCC2)C(=O)N[C@@H](C[C@@H]2CCCC3CCCCC32)C(=O)[C@@]2(C)CO2)cc1 (some centres undefined) | > 100 | > 100 | > 100 | > 100 | – | – | – | – | – | – | – | – | – | – | – | – | –
Cc1ncc(C(=O)N[C@@H](CC2CCCCC2)C(=O)N[C@@H](CC(C)C)C(=O)N[C@H](/C=C/S(C)(=O)=O)Cc2ccc(CN)cc2)s1 | > 100 | > 100 | > 100 | > 100 | 0.54 | 30 | 0.42 | > 10 | 6 | > 1500 | > 1500 | > 1500 | > 1500 | > 10 | > 10 | > 10 | > 10
COc1ccc(C[C@H](NC(=O)[C@H](C)NC(=O)CN2CCOCC2)C(=O)N[C@@H](C[C@@H]2CCC[C@H]3CCCC[C@H]32)C(=O)[C@@]2(C)CO2)cc1 | > 100 | 28.4 | 53 | > 100 | – | – | – | – | – | – | – | – | – | – | – | – | –
CC(C)C[C@H](NC(=O)c1cnccn1)C(=O)N[C@@H](CC(C)C)C(=O)N[C@H](/C=C/S(C)(=O)=O)Cc1ccc(CN)cc1 | > 100 | > 100 | > 100 | > 100 | 6.5 | 40 | 2.9 | > 10 | 17 | > 600 | > 600 | > 600 | > 600 | > 10 | > 10 | > 10 | > 10
COC[C@H](NC(=O)[C@H](CC(C)C)NC(=O)c1cnc(C)s1)C(=O)N[C@H](/C=C/S(C)(=O)=O)Cc1ccc(CN)cc1 | 45.3 | 57.1 | > 100 | > 100 | > 1 | > 14 | 4 | > 10 | 52 | > 1300 | > 1300 | 740 | 590 | > 10 | > 10 | > 10 | > 10
